Measured values from different studies.
Lines come from different studies, so protocols differ.
ABHD6: Monoacylglycerol lipase ABHD6 (ABHD6, Homo sapiens, UniProt Q9BV23)
DRD4: D(4) dopamine receptor (DRD4, Homo sapiens, UniProt P21917)
COQ8A: Atypical kinase COQ8A, mitochondrial (COQ8A, Homo sapiens, UniProt Q8NI60)
PI4KA: Phosphatidylinositol 4-kinase alpha (PI4KA, Homo sapiens, UniProt P42356)

Compound | target | test | system | conditions | inhibition
O=C(Oc1nsnc1N1CCC(Cc2ccccc2)CC1)N1CCCCC1 | ABHD6 | enzyme activity, inhibitor, fluorescence |  | 1 µM, lysate | 15%
CCCNc1nc2ccccc2n1Cc1ccc(Cl)cc1 | DRD4 | ligand displacement |  | 10 µM | 2.14%
O=C(Oc1nsnc1N1CCC(c2ccccc2)CC1)N1CCCCC1 | ABHD6 | enzyme activity, inhibitor, fluorescence |  | 1 µM, lysate | 41%
CCN1CC(c2ccccc2)c2cc(OC)c(OC)c3c2C1Cc1cc2c(cc1-3)OCO2 (stereo not shown) | 5-hydroxytryptamine receptor 5A (HTR5A, Homo sapiens, UniProt P47898) | ligand displacement, radioligand |  | 10 µM | -12.1%
CS(=O)(=O)Nc1cccc(-c2csc(NC(=O)CSc3nc4nccnc4c(=O)n3CCc3ccccc3)n2)c1 | COQ8A | enzyme activity, inhibitor |  | 10 µM | 14%
CCN(CC)c1ccc(C2Nc3ccc(C(=O)c4ccccc4)cc3NC3=C2C(=O)CC(C)(C)C3)cc1 (stereo not shown) | DRD4 | ligand displacement, radioligand |  | 10 µM | 100%
O=C(CSc1nc2nccnc2c(=O)n1CCc1ccccc1)Nc1ccccc1 | PI4KA | enzyme activity, inhibitor |  | 10 µM | < 20%
CN1CC(Oc2cnc(C#N)cc2-c2ccn3nc(NC(=O)C4CC4)cc3c2)C1 | Tribbles homolog 2 (TRIB2, Homo sapiens, UniProt Q92519) | enzyme activity, inhibitor |  | 1 µM | 9%
O=C(CSc1nc2nccnc2c(=O)n1CCc1ccccc1)Nc1nccs1 | COQ8A | enzyme activity, inhibitor |  | 10 µM | 10%
O=C(c1ccc(F)cc1)N(Cc1ccccc1)C1CCCCC1 | D(4) dopamine receptor (DRD4, Homo sapiens, UniProt P21917, del265-296) | cell-free assay |  | 10 µM | 1%
Cn1cnc(Br)c1C1=CN(c2ncnc3[nH]cnc23)CCS1 | Mitogen-activated protein kinase kinase kinase 19 (MAP3K19, Homo sapiens, UniProt Q56UN5) | enzyme activity, inhibitor, radiometric |  | 50 nM | 29.5%
N#Cc1cc(Cn2c(N3CCCC3)nc3ccccc32)ccc1F | DRD4 | ligand displacement |  | 10 µM | -0.93%
CCN1CCN(Cc2ccc(NC(=O)c3ccc(C)c(Oc4ccnc5[nH]ccc45)c3)cc2C(F)(F)F)CC1 | PI4KA | target engagement in cells, inhibitor, chemoproteomics | Huh-7 | 10 µM | -10.4%
